The list is not random: actives were taken first. Their share in the collection is about 0.55%.
TRPN1 ag = activates the zebrafish TRPN1 channel. activation, % at 3 µM. HEK293 zebrafish TRPN1-YFP, Fluo-8 calcium fluorescence; 100% = response to 87 µM carbachol. actives 0.18% (n = 220,000). AID 1424;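 active means activation above its plate's cutoff, the mean activation of test wells on that plate plus 3 SD, cut at about 19% in these data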;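 further: 0% = DMSO alone and 100% = 87 µM carbachol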
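Material: zebrafish TRPN1-YFP in HEK293 cells; Doses: single test compound dose, 3 µM nominal, 0.3% DMSO; Timing: dye loading 1 h at 37 °C, then 30 min room temperature; Technique: intracellular calcium fluorescence with Fluo-8; Benchmarks: high carbachol 87 µM, low DMSO alone.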
OXTR ag = activates the human oxytocin receptor | P30559 | CHO-OTR cells, Fluo-8 calcium fluorescence; normalized: DMSO 0%, oxytocin 100% | activation, % at 3 µM | actives 0.32% (n = 320,000);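 active means activation above the mean of all tested compounds plus 3 SD, cutoff set per screening run, cut at about 20% in these data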;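 further: peak over basal fluorescence ratio from a 100 s FLIPR kinetic read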
OXTR potentiator = potentiates the human oxytocin receptor response; activation, % at 3 µM; actives 0.061% (n = 320,000); CHO-OTR cells, Fluo-8 calcium fluorescence, potentiator mode; 0% = oxytocin EC15, 100% = EC100;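 active means activation above that plate's cutoff, the mean activation of tested compounds plus 3 SD, cut at about 6.6% in these data, passing the limit was not always enough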;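 further: 100% uses oxytocin at 75 nM as the full agonist control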
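Assay system: CHO cell line stably expressing human OTR | Also added: Oxytocin at about EC15, sub-maximal agonist stimulus | Times: Compound 6 min at room temperature before oxytocin, 100 s read | Measured by: Fluo-8 intracellular calcium fluorescence, ex 470-495, em 515-575 nm | Controls: EC15 oxytocin alone as 0%, 75 nM oxytocin as 100%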
V1aR counter = V1a receptor agonism, counter-screen for OXTR agonists. CHO-V1R cells, Fluo-8 calcium fluorescence, agonist mode; 0% DMSO, 100% 3 nM vasopressin. P37288. actives 0.25% (n = 320,000). activation, % at 3 µM;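 active means activation above the mean activation of all tested compounds plus 3 SD, per screening run, cut at about 20% in these data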;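 further: signal is peak over basal fluorescence ratio across a 100 second FLIPR read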
Target sequence (P37288 whole entry, looked up): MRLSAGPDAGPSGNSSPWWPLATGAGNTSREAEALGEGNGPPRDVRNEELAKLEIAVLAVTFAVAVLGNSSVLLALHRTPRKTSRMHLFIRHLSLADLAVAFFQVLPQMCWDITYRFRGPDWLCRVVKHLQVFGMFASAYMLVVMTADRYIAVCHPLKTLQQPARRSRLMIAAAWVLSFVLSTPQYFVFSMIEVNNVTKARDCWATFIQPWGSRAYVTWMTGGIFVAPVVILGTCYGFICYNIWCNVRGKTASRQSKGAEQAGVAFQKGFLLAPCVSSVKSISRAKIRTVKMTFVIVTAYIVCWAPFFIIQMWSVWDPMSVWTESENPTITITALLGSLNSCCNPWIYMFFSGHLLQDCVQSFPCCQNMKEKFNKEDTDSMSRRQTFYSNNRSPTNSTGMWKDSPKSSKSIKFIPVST
TRPML3 agonist = activates the human TRPML3 channel; AID 1448; actives 0.29% (n = 220,000); activation, % at 3 µM; HEK293 TRPML3-YFP, Fluo-8 calcium fluorescence; 100% = the carbachol control signal;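 active means activation above its plate's cutoff, the mean activation of the plate's test wells plus 3 SD, cut at about 12% in these data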;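 further: 0% = DMSO only wells and 100% = carbachol wells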
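Test system – HEK293 line with stable expression of human TRPML3-YFP channel · Control set – carbachol 87 µM final as high control (100%), DMSO as low control (0%) · Signal – Fluo-8 calcium dye fluorescence, ex 470-495, em 515-575 nm · Incubation – 1-h 37 °C dye load, 5-s basal, 120-s post-compound reads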
Active calls of the source: *; / = no result given.

SMILES	TRPN1 ag	OXTR ag	OXTR potentiator	V1aR counter	TRPML3 agonist
Cc1cc(C)cc(C(=O)NCCC(=O)NCc2cc(=O)n(C)c(=O)n2C)c1	/	1	2	-1	/
CN1CCN(c2ccc(C(F)(F)F)cc2NC(=O)Nc2ccccc2)CC1	/	34*	-24	33*	/
CN(CC(=O)O/N=C(\N)c1ccccn1)S(=O)(=O)c1ccccc1	0	0	4	0	0
CCC(=O)c1ccc(OC(=O)c2ccc(Br)o2)cc1	0	35*	-21	44*	0
CC(=O)Nc1ccc(S(=O)(=O)NCCC(=O)N2CCN(C(c3ccccc3)c3ccccc3)CC2)cc1	/	0	0	1	/
COc1ccc(C2SCCN2C(=S)Nc2cccc(C(F)(F)F)c2)cc1 (stereo unspecified)	6	39*	-14	22*	3
CCC1(C)Cc2sc3c(=O)[nH]c(=S)[nH]c3c2CO1 (stereo unspecified)	1	0	-6	2	0
O=C(/C=C/c1ccc([N+](=O)[O-])cc1)Nc1cccc(S(=O)(=O)NC2=NCCCCC2)c1	/	2	-9	4	/
Cc1cccc(C(C#N)c2ccc(Cl)nn2)c1 (stereo unspecified)	-1	0	0	0	0
COc1cc(-c2n[nH]c(=S)n2/N=C/c2cccn2C)cc(OC)c1OC	64*	72*	-22	51*	35*
CCN(C(=O)CSc1nnc(-c2ccc3c(c2)OCO3)o1)C1CCS(=O)(=O)C1 (stereo unspecified)	/	1	-6	1	/
COc1ccc(N2CCN(S(=O)(=O)c3cc(C)ccc3OC)CC2)cc1	0	0	-7	2	0
CCN1CCN(S(=O)(=O)c2ccc(C)c([N+](=O)[O-])c2)CC1	1	0	-6	0	0
CC(C)(C)OC(=O)NCCCC1=CC2=CC(=O)C(C)(OC(=O)C3CCCC3)C(=O)C2=CO1 (stereo unspecified)	/	1	0	2	/
Cc1n[nH]c(C)c1N1C(=O)c2cccc3c(N4CCCCCC4)ccc(c23)C1=O	125*	146*	-24	150*	86*
C#CCOCCOCCOCCNc1nc(N2CCN(C(=O)CCCCCCCCCCNC(=O)Cn3cc(CCCCCN)nn3)CC2)nc(N2CCN(C(=O)CCCCCCCCCCNC(=O)[C@H](CO)n3cc(CCCCCN)nn3)CC2)n1	/	25*	-15	26*	/
O=C1c2cccc3c(N4CCCCC4)ccc(c23)C(=O)N1c1cccc(O)c1	70*	33*	-13	40*	33*
Cc1sc(NC(=O)CSc2nnc(COc3ccccc3)n2C)c(C#N)c1C	-1	0	-14	4	0
OC(CNCCc1ccc(C(F)(F)F)cc1)COC(c1ccccc1)c1ccccc1 (stereo unspecified)	/	27*	-15	35*	/
COc1ccc2c(c1)CC(N1CCN(C)CC1)c1cc(OC)ccc1S2 (stereo unspecified)	/	34*	-21	25*	/
COc1cccc(C(=O)Nc2ccc3c(c2)n(C)c(=O)n3C)c1	/	0	-1	0	/
COc1ccc(N/N=C(\C#N)C(=N)SCc2ccccc2)cc1	19*	/	/	/	15*
CCCC(C(=O)Nc1ccc(S(=O)(=O)N2CCOCC2)cc1)c1ccccc1 (stereo unspecified)	/	28*	-16	20*	/
COc1cccc(OCC(O)CN2CCC(CN3C(=O)c4cccc5cccc(c45)C3=O)CC2)c1 (stereo unspecified)	1	3	-4	1	1
N#CC(C#N)=C(Nc1ccc(F)cc1)SCc1cccc(Br)c1	25*	16	-10	6	21*
SMILES	TRPN1 ag	OXTR ag	OXTR potentiator	V1aR counter	TRPML3 agonist
O=C(Cc1ccc(Cl)cc1)Nc1ncc([N+](=O)[O-])s1	22*	/	/	/	10
Cc1cc(N2CCCC2)ccc1/C=C1\NC(=S)N(C)C1=O	14	54*	-20	49*	9
Cc1ccc(NC(=O)CSC2=C(C#N)C(c3ccco3)CC(=O)N2)cc1 (stereo unspecified)	2	1	-14	2	1
CC(C)NC(=O)c1ccc(OC2CSC2)cc1	1	-1	-7	0	0
O=S(=O)(/N=S1/CC=CCN1S(=O)(=O)c1ccccc1)c1ccccc1 (stereo unspecified)	0	29*	-15	31*	2
CC(C)=C(C#N)c1nc2ccccc2s1	17	36*	-6	40*	8

Bioassay records from PubChem BioAssay.
